Bioassay records as filed in PubChem BioAssay.
Fh CTSL1 inh – Fasciola hepatica cathepsin L1 inhibitors, primary screen, counter-screen for PFM18AAP inhibitor project, biochemical, QFRET, fluorogenic peptide substrate. recombinant F. hepatica cathepsin L1, Z-Leu-Arg-MCA fluorescence. inhibition, % at 5.96 µM. 0.49% of 300,000 active. AID 1906, 2009;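 active = inhibition above the mean of all tested compounds plus 3 SD, set per screening campaign, cut at about 17% in these data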;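 note: 0% = plate median of test compound wells and 100% = 1 µM Z-Phe-Ala-diazomethylketone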
UCH37 inh – inhibitors of human UCH37 deubiquitinase, primary screen, biochemical, Ub-AMC cleavage, fluorescence; purified proteasome/UCH37; 0.33% of 330,000 active; Ubiquitin carboxyl-terminal hydrolase isozyme L5 (Homo sapiens), Q9Y5K5; inhibition, % (no concentration beside the values);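 active = mean inhibition over replicate wells above about 20%, limit read from the data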;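 note: 0% = compound-free wells with enzyme and 100% = wells lacking proteasome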
Target sequence (Q9Y5K5 whole entry, looked up): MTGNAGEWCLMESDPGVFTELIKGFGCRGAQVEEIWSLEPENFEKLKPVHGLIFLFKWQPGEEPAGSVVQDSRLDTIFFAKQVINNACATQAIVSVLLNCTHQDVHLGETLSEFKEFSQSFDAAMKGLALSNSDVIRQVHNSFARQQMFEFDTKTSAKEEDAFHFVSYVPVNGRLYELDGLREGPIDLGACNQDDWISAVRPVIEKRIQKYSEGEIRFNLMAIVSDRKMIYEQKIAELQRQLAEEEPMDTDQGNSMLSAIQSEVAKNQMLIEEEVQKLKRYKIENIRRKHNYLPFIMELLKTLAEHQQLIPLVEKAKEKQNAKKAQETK
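Material: Human UCH37 enzyme supplied as purified proteasome complex | Schedule: 30 min compound-proteasome preincubation then 25 min substrate reaction, room temperature | Detection: AMC fluorescence from Ub-AMC cleavage, excitation 355 nm, emission 460 nm | Benchmarks: Wells without proteasome as full block, compound-free enzyme plus substrate as uninhibited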
UPR CHOP act – activators of apoptotic CHOP UPR arm, primary screen, cell-based, CHO-CHOP luciferase reporter, luminescence, uHTS | UPR activation; percent of tunicamycin response over DMSO baseline | activation, % at 10 µM | 0.34% of 330,000 active | AID 449763, 2010;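 active = at 10 µM dose, activation of 40% or more, normalized to positive control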;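 note: 100% = tunicamycin at 10 µg/mL and 0% = DMSO alone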
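Test system: CHO CHOP reporter cells. Input: 500 CHO-CHOP cells per well. Medium: F12 with 10% FBS. Technique: luciferase luminescence. Measure: percent activation relative to tunicamycin control. Dosing: 10 µM compound, 0.5% DMSO. Timing: 16-18 h cell attachment, then 6 h compound exposure, 37 °C.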
UPR XBP1 act – activators of adaptive XBP1 UPR arm, primary screen, cell-based, CHO-XBP1 luciferase reporter, luminescence, uHTS; AID 463104, 2010; 0.33% of 330,000 active; activation, % at 20 µM; IRE1-XBP1 UPR activation; percent of tunicamycin response, DMSO as zero;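 active = versus positive control, 20 µM dose yields 30% or more activation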;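 note: 100% = tunicamycin at 10 µg/mL and 0% = DMSO only wells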
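assay system = CHO-XBP1 luciferase reporter cells | amount = 1000 cells/well | buffer or medium = F12 plus 10% FBS | compound dosing = single point, 20 µM final compound, 1% DMSO | incubation = 16-18 h cell attachment at 37 °C, then 6 h compound exposure | detection = Steady-Glo luminescence read | controls = tunicamycin 10 µg/mL and vehicle-only wells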
CHOP inhibitor – inhibitors of CHOP promoter induction, primary screen, cell-based, unfolded protein response, luciferase reporter; 3.8% of 220,000 active; CHO-K1 CHOP-promoter luciferase, tunicamycin-induced, 15-18 h; AID 2732, 2010; inhibition, % at 10 µM;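 active = compounds that reduced the stress-induced luciferase reporter signal by more than about 70% of percent inhibition, limit read from the data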;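 note: 0% = tunicamycin plus vehicle and 100% = wells without tunicamycin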
UPR CHOP confirm – activators of apoptotic CHOP UPR arm, confirmation, cell-based, CHO-CHOP luciferase reporter, single concentration; shares compounds with UPR CHOP act; CHO-CHOP cells, CHOP-luciferase reporter luminescence; percent of tunicamycin response, DMSO as zero; activation, % at 10 µM; 64% of 1,000 active; AID 463112, 2010; in the data active = activation above about 33%;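 note: 0% = DMSO wells and 100% = tunicamycin 10 µg/mL wells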
UPR XBP1 confirm – IRE1-XBP1 UPR arm activators, confirmation, cell-based, CHO-XBP1 luciferase reporter, luminescence, single concentration | shares compounds with UPR XBP1 act | 63% of 1,000 active | AID 485299, 2010 | activation, % at 20 µM;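 active = reporter signal at least 30% of the positive control's activation in two or more of four replicate wells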;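 note: plate controls were DMSO negative control for no effect and tunicamycin 10 µg/mL positive control for full effect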
Starred values were filed as active, the others as inactive; i = inactive; nt = no result given. Many of the other results were omitted from the sample, so hits are more common in it than they were.

SMILES | Fh CTSL1 inh | UCH37 inh | UPR CHOP act | UPR XBP1 act | CHOP inhibitor | UPR CHOP confirm | UPR XBP1 confirm
O=C(C[C@@H]1C/C=C/CC[C@H](Cc2ccc(F)cc2)C(=O)OC[C@@H](Cc2ccccc2)NC1=O)N[C@H](CO)Cc1ccccc1 | nt | nt | 64.9* | 151.6* | nt | 11.7 | 46.8*
C/C(CC(C)(C)C1CCCCC1)=N\NC(N)=S | 4.0 | nt | 71.6* | 69.1* | -3.3 | 43.2* | 30.7*
O=C(Cc1ccc(O)cc1)NN=Cc1cccs1 | nt | 1.8 | nt | nt | nt | nt | nt
CSCCC(NC(=O)C1CCC(C)CC1)C(=O)O (stereo unspecified) | 1.2 | 0.6 | -1.8 | -0.4 | 11.5 | nt | nt
Brc1ccc(-c2nnc3ccc(N4CCN(c5ccccc5)CC4)nn23)cc1 | -0.2 | -15.7 | 54.1* | 46.7* | -65.4 | 3.2 | 2.4
CCOc1ccc(NC(=O)c2ccc(F)c(S(=O)(=O)N3CCN(c4ccccn4)CC3)c2)cc1 | -1.8 | 2.4 | 6.3 | 0.9 | 57.8 | nt | nt
CC(Cc1ccccc1)NC(=O)CC(c1ccccc1)c1ccccc1O (stereo unspecified) | -12.9 | 2.2 | -1.9 | 0.7 | nt | nt | nt
O=C(Nc1ccc(-c2nc3cc(NC(=O)c4cccs4)ccc3o2)cc1)c1cccs1 | -1.5 | -300.3 | 195.2* | 147.6* | -53.9 | 201.6* | 324.2*
CCCCn1c(/C=N/Nc2nc3ccccc3[nH]2)nc2ccccc21 | -2.2 | nt | 113.2* | 27.6 | -39.2 | 293.7* | nt
C=CCOc1ccc2cccc(/C=N/NC(=O)c3cc4cc([N+](=O)[O-])ccc4s3)c2c1 | -0.7 | nt | 54.8* | 46.5* | 51.8 | 31.8 | 44.9*
Cc1nn(-c2ccccc2)c(Cl)c1C=NNC(=O)c1ccco1 | nt | 5.3 | nt | nt | nt | nt | nt
CC(NC(=O)c1ccc([N+](=O)[O-])o1)C12CC3CC(CC(C3)C1)C2 (stereo unspecified) | -0.5 | 2.7 | 84.7* | -4.9 | nt | 14.8 | nt
O=C(NN=Cc1cccnc1)c1ccccc1OCc1ccc(Br)cc1 | nt | 3.5 | nt | nt | nt | nt | nt
Oc1ccc(/C=N/N(c2ccccc2)c2ccccc2)cc1O | -0.1 | nt | 107.0* | 8.6 | nt | 32.6* | nt
O=C(Nc1cccc(Cl)c1)c1cc(S(=O)(=O)NCCc2ccc(Cl)cc2)ccc1F | 1.4 | 1.9 | -0.1 | -4.3 | 50.7 | nt | nt
COc1cc(C=NNC(=O)COc2ccc(Cl)cc2)ccc1OS(=O)(=O)c1ccc(C)cc1 | nt | 1.9 | nt | nt | nt | nt | nt
Cc1ccc(NC(=O)c2ccc([N+](=O)[O-])o2)cc1S(=O)(=O)N1CCOCC1 | 7.9 | 2.6 | 82.4* | -0.2 | -130.4 | 39.6* | nt
Cc1cc(C(=O)NN=Cc2cc(Br)ccc2OC(=O)c2ccccc2)n[nH]1 | nt | 5.7 | nt | nt | nt | nt | nt
CN1CCN(c2nc(-c3ccccn3)nc3ccccc23)CC1 | 0.6 | 4.4 | -2.2 | -1.6 | -29.7 | nt | nt
CC(=O)N(c1ccccc1)C1CCCC1 | -0.6 | 2.6 | 0.7 | -0.9 | 18.2 | nt | nt
Cc1ccc(/C=C/C(=O)N2CC(C)CC(C)C2)o1 (stereo unspecified) | -0.9 | 5.3 | 68.5* | 0.4 | 18.2 | 2.3 | nt
OCCNc1nc(Nc2ccc(Br)cc2)nc2ccccc12 | -5.3 | -32.4 | 76.1* | 40.8* | 4.8 | 60.4* | 46.1*
Cc1ccc2nc(NC(=O)c3ccc(-c4nc5ccccc5s4)s3)sc2c1 | -0.7 | -10.1 | 69.4* | 65.5* | 59.7 | 26.3 | 89.3*
COc1ccc(NC(=O)c2sc3nc(N4CCOCC4)c4c(c3c2N)CC(C)(C)OC4)c(OC)c1 | -0.5 | -201.4 | 40.1* | 162.7* | nt | 38.9* | 171.8*
C#CCOCCOCCOCCNc1nc(N2CCN(C(=O)[C@H](CCCCN)n3cc([C@@H](N)CC(C)C)nn3)CC2)nc(N2CCN(C(=O)[C@H](Cc3ccc(O)cc3)n3cc([C@@H](N)CC(C)C)nn3)CC2)n1 | 8.1 | 0.5 | -2.4 | -1.6 | 9.3 | nt | nt
COc1ccc(O)c(/C=N/Nc2nc(Nc3ccccc3)nc(-n3nc(C)cc3C)n2)c1 | 0.0 | nt | 101.7* | -0.3 | 11.2 | 111.6* | nt
